Source: ChEMBL document CHEMBL1124988, “Synthesis and antimicrobial and cytotoxic activities of pyrrole-containing analogues of trichostatin A” (J Med Chem, 1990)
In brackets after ≈: the same amount, converted by molar mass.

Columns and labels:
Vaccinia virus = assay: Effective dose required for antiviral activity against Vaccinia virus; format: functional; conditions: Orthopoxvirus vaccinia; read-out: ED50 (the source's name)
Human alphaherpesvirus 1 = assay: Effective dose required for antiviral activity against HSV-1 virus; format: functional; conditions: read-out: ED50 (the source's name)
Outline: (§1)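 Plaque-reduction assay in Vero cells. Dose-response lines were drawn by linear regression, and ED50 is the concentration giving 50% fewer plaques than untreated, virus-infected controls.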

[1] = Toxic dose that reduced by 50% the number of cells with respect to untreated controls.; format: toxicity, cell-based; conditions: chlorocebus sabaeus, Vero cells; read-out: TD50 (the source's name)
Outline: (§2)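 Exponentially growing Vero cells were exposed to a range of compound concentrations for three cell cycles (3 days) at 37 °C in 5% CO2. Viable cells were counted by hemocytometer in duplicate samples. MNTD is the highest concentration still allowing exponential growth. TD50 is the concentration halving cell number versus untreated controls.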

[2] = system: Vesicular stomatitis virus; assay: Effective dose required for antiviral activity against VSV virus; format: functional; conditions: read-out: ED50 (the source's name)
unidentified adenovirus = assay: Effective dose required for antiviral activity against adeno virus; format: functional; conditions: read-out: ED50 (the source's name); outline: as §1
Vero = assay: Maximum nontoxic dose that allow exponential cell growth for three cell cycles; format: functional, Chlorocebus sabaeus; outline: as §2
[3] = system: African swine fever virus; assay: Effective dose required for antiviral activity against ASFV virus; format: functional; conditions: read-out: ED50 (the source's name)

Compound	EC50 (Vaccinia virus)	EC50 (Human alphaherpesvirus 1)	CC50 [1]	EC50 [2]	EC50 (unidentified adenovirus)	MNTD (Vero)	EC50 [3]
CCOC(=O)/C=C/c1cc(C(=O)c2ccc(F)cc2)cn1C	10 µg/mL (≈ 33.2 µM)	10 µg/mL (≈ 33.2 µM)	15 µg/mL (≈ 49.8 µM)	50 µg/mL (≈ 166 µM)	50 µg/mL (≈ 166 µM)	4 µg/mL	10 µg/mL (≈ 33.2 µM)
Cn1cc(C(=O)c2ccccc2)cc1/C=C/C(=O)NO	> 30 µg/mL	> 30 µg/mL	30 µg/mL (≈ 111 µM)	> 30 µg/mL	> 30 µg/mL	15 µg/mL	> 30 µg/mL
Cn1cc(C(=O)c2ccc([N+](=O)[O-])cc2)cc1/C=C/C(=O)NO	15 µg/mL (≈ 47.6 µM)	15 µg/mL (≈ 47.6 µM)	30 µg/mL (≈ 95.2 µM)	> 50 µg/mL	25 µg/mL (≈ 79.3 µM)	15 µg/mL	25 µg/mL (≈ 79.3 µM)
CCOC(=O)/C=C/c1cc(C(=O)c2ccc(OC)cc2)cn1C	20 µg/mL (≈ 63.8 µM)	15 µg/mL (≈ 47.9 µM)	15 µg/mL (≈ 47.9 µM)	15 µg/mL (≈ 47.9 µM)	4 µg/mL (≈ 12.8 µM)	8 µg/mL	8 µg/mL (≈ 25.5 µM)
CN(C)c1ccc(C(=O)c2cc(/C=C/C(=O)O)n(C)c2)cc1	> 250 µg/mL	> 250 µg/mL	> 250 µg/mL	> 500 µg/mL	125 µg/mL (≈ 419 µM)	125 µg/mL	> 250 µg/mL
Cn1cc(C(=O)c2ccc(F)cc2)cc1/C=C/C(=O)O	100 µg/mL (≈ 366 µM)	60 µg/mL (≈ 220 µM)	60 µg/mL (≈ 220 µM)	> 50 µg/mL	50 µg/mL (≈ 183 µM)	15 µg/mL	30 µg/mL (≈ 110 µM)
CCOC(=O)/C=C/c1cc(C(=O)c2ccc(Cl)cc2)cn1C	500 µg/mL (≈ 1570 µM)	350 µg/mL (≈ 1100 µM)	500 µg/mL (≈ 1570 µM)	> 1000 µg/mL	30 µg/mL (≈ 94.4 µM)	250 µg/mL	> 500 µg/mL
Cn1cc(C(=O)c2ccc(F)cc2)cc1/C=C/C(=O)NO	15 µg/mL (≈ 52 µM)	10 µg/mL (≈ 34.7 µM)	15 µg/mL (≈ 52 µM)	> 50 µg/mL	> 50 µg/mL	8 µg/mL	12 µg/mL (≈ 41.6 µM)
Cn1cc(C(=O)c2ccc(Cl)cc2)cc1/C=C/C(=O)NO	30 µg/mL (≈ 98.4 µM)	30 µg/mL (≈ 98.4 µM)	30 µg/mL (≈ 98.4 µM)	> 30 µg/mL	15 µg/mL (≈ 49.2 µM)	15 µg/mL	20 µg/mL (≈ 65.6 µM)
CCOC(=O)/C=C/c1cc(C(=O)c2ccc([N+](=O)[O-])cc2)cn1C	60 µg/mL (≈ 183 µM)	125 µg/mL (≈ 381 µM)	8 µg/mL (≈ 24.4 µM)			2 µg/mL	60 µg/mL (≈ 183 µM)
CCOC(=O)/C=C/c1cc(C(=O)c2ccccc2)cn1C	30 µg/mL (≈ 106 µM)	30 µg/mL (≈ 106 µM)	4 µg/mL (≈ 14.1 µM)	30 µg/mL (≈ 106 µM)	30 µg/mL (≈ 106 µM)	2 µg/mL	30 µg/mL (≈ 106 µM)
Cc1ccc(C(=O)c2ccn(/C=C/C(=O)O)c2)cc1	100 µg/mL (≈ 392 µM)	100 µg/mL (≈ 392 µM)	125 µg/mL (≈ 490 µM)	> 125 µg/mL	60 µg/mL (≈ 235 µM)	30 µg/mL	8 µg/mL (≈ 31.3 µM)
Cn1cc(C(=O)c2ccc(-n3ccnc3)cc2)cc1/C=C/C(=O)O	> 250 µg/mL	> 250 µg/mL	> 250 µg/mL	250 µg/mL (≈ 778 µM)	250 µg/mL (≈ 778 µM)	125 µg/mL	250 µg/mL (≈ 778 µM)
Cn1cc(C(=O)c2ccc(N)cc2)cc1/C=C/C(=O)O	1000 µg/mL (≈ 3700 µM)	> 1000 µg/mL	> 1000 µg/mL	> 1000 µg/mL	1000 µg/mL (≈ 3700 µM)	>1000 µg/mL	250 µg/mL (≈ 925 µM)
COc1ccc(C(=O)c2cc(/C=C/C(=O)O)n(C)c2)cc1	500 µg/mL (≈ 1750 µM)	> 500 µg/mL	> 500 µg/mL	1000 µg/mL (≈ 3510 µM)	250 µg/mL (≈ 876 µM)	500 µg/mL	350 µg/mL (≈ 1230 µM)
Cn1cc(C(=O)c2ccc([N+](=O)[O-])cc2)cc1/C=C/C(=O)O	15 µg/mL (≈ 50 µM)	50 µg/mL (≈ 167 µM)	60 µg/mL (≈ 200 µM)	> 100 µg/mL	50 µg/mL (≈ 167 µM)	15 µg/mL	50 µg/mL (≈ 167 µM)
Cn1cc(C(=O)c2ccccc2)cc1/C=C/C(=O)O	> 500 µg/mL	> 500 µg/mL	> 250 µg/mL	500 µg/mL (≈ 1960 µM)	250 µg/mL (≈ 979 µM)	250 µg/mL	250 µg/mL (≈ 979 µM)
CCOC(=O)/C=C/c1cc(C(=O)c2ccc(N(C)C)cc2)cn1C	15 µg/mL (≈ 46 µM)	15 µg/mL (≈ 46 µM)	4 µg/mL (≈ 12.3 µM)	8 µg/mL (≈ 24.5 µM)	15 µg/mL (≈ 46 µM)	2 µg/mL	8 µg/mL (≈ 24.5 µM)
CCOC(=O)/C=C/c1cc(C(=O)c2ccc(-n3ccnc3)cc2)cn1C	> 500 µg/mL	500 µg/mL (≈ 1430 µM)	30 µg/mL (≈ 85.9 µM)	500 µg/mL (≈ 1430 µM)	15 µg/mL (≈ 42.9 µM)	15 µg/mL	30 µg/mL (≈ 85.9 µM)
Cn1cc(C(=O)c2ccc(Cl)cc2)cc1/C=C/C(=O)O	100 µg/mL (≈ 345 µM)	500 µg/mL (≈ 1730 µM)	125 µg/mL (≈ 431 µM)	250 µg/mL (≈ 863 µM)	> 500 µg/mL	30 µg/mL	> 250 µg/mL
Nc1nc2c(ncn2COCCO)c(=O)[nH]1 [ACYCLOVIR]	> 110 µg/mL	0.02 µg/mL (≈ 0.0888 µM)	240 µg/mL (≈ 1070 µM)	> 40 µg/mL		40 µg/mL	40 µg/mL (≈ 178 µM)
Nc1ncnc2c1ncn2[C@@H]1O[C@H](CO)[C@@H](O)[C@@H]1O [VIDARABINE]	16 µg/mL (≈ 59.9 µM)	10 µg/mL (≈ 37.4 µM)	10 µg/mL (≈ 37.4 µM)	> 10 µg/mL		6 µg/mL	40 µg/mL (≈ 150 µM)
